Many of the other results were omitted from the sample, so hits are more common in it than they were.
IDH1 mut inh = IDH1 R132H (human) inhibition; IDH1 R132H reductase, diaphorase/resazurin fluorescence, 60 min; inhibition, % at 10 µM; 0.18% of 70,000 active; AID 624101; in the data active = inhibition above about 34%; inconclusive = no clear call, values can overlap the other calls; inactive = below about 11%;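 also: 0% = DMSO and 100% = no enzyme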
Target sequence (O75874 whole entry R132H): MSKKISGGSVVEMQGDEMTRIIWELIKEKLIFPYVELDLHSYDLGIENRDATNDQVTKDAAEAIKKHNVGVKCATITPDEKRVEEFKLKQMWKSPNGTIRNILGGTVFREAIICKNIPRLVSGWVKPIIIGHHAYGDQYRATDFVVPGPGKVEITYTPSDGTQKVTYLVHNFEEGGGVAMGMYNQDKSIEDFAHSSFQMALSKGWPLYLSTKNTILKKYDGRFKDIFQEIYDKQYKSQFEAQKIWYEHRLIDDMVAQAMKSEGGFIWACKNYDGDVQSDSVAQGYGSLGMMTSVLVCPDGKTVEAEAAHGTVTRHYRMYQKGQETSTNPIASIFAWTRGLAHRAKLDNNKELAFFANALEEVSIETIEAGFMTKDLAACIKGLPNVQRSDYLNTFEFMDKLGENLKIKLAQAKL
T cruzi growth-1 = blocks T. cruzi growth in NIH3T3 culture; T. cruzi beta-gal in NIH3T3, GalScreen luminescence, 90 h; inhibition, % at 8.34 µM; 5.9% of 77,000 active; AID 624255;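 active = mean inhibition above about 93%, with at least 55% of replicates each passing it, limit read from the data, passing the limit was not always enough; inconclusive = only one of those two conditions holds; inactive = neither condition holds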
KDM4C inh = inhibitors of human demethylase GASC-1 KDM4C; AID 720574; inhibition, % at 12.5 µM; GST-KDM4C 2-372, H3K9me3 peptide, LANCE TR-FRET; Q9H3R0; 0.15% of 96,000 active;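 active = mean replicate inhibition above about 25%, with at least 55% of replicates also reaching it, limit read from the data, passing the limit was not always enough; inconclusive = only one of those two conditions met; inactive = neither condition met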
Target sequence (Q9H3R0 2-372 limits assumed): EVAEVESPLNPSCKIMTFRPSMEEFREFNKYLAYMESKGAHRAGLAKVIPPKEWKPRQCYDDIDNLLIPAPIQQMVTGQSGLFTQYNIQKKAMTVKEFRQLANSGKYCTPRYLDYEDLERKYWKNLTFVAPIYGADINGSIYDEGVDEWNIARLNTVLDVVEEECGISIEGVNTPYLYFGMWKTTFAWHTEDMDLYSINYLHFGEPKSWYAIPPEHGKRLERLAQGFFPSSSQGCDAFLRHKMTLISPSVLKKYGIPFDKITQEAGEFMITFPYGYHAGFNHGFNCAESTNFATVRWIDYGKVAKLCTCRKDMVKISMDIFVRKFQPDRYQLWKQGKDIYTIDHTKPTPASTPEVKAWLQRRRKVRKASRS
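System: N-terminal GST-fused human GASC-1 (KDM4C) fragment, residues 2-372 / Amount: 10 nM GST-KDM4C in enzyme reaction / Also added: H3K9me3 peptide with Fe(II)/2OG / Times: 30 min demethylation and 1 h detection at room temperature / Signal: LANCE TR-FRET / Read-out basis: Fall in 671/618 emission ratio as inhibition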
T cruzi growth-2 = inhibitors of T. cruzi proliferation; shares compounds with T cruzi growth-1; T. cruzi beta-gal in NIH3T3, GalScreen luminescence, 90 h; inhibition, % at 8.35 µM; 72% of 5,600 active; AID 651739;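 active = mean replicate inhibition above about 95% and at least 55% of replicates individually reaching it, limit read from the data; inconclusive = only one of the two criteria is met; inactive = neither criterion is met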
T cruzi growth-3 = inhibitors of T. cruzi proliferation. inhibition, % at 2.09 µM. shares compounds with T cruzi growth-1. T. cruzi beta-gal in NIH3T3, GalScreen luminescence, 90 h. 21% of 5,600 active. AID 651740;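 active = mean inhibition above about 95%, with at least 55% of replicates also reaching it, limit read from the data; inconclusive = meets just one of the two conditions; inactive = meets neither condition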;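 also: plate controls were neutral control median for no effect and positive control median for full effect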
3T3 cytotox = cytotoxicity in mouse NIH/3T3 fibroblasts; cytotoxicity (signal decrease), % at 8.35 µM; 14% of 5,600 active; NIH/3T3 viability, CellTiter-Glo ATP luminescence, 90 h; AID 651742; shares compounds with T cruzi growth-1;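 active = mean signal decrease across replicates above about 35% based on untreated-well scatter, with enough replicates individually passing, limit read from the data; inconclusive = no rule stated though some were filed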;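 also: 0% = median of neutral control wells and 100% = median of positive control wells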
3T3 cytotox 2 = NIH/3T3 (mouse) viability loss; shares compounds with T cruzi growth-1; inhibition, % at 24.9 µM; NIH/3T3 viability, CellTiter-Glo ATP luminescence, 90 h; 56% of 5,600 active; AID 651744;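 active = mean loss of cell viability signal at or above a set limit, and enough replicates individually reaching it; inconclusive = meets only the mean limit or only the replicate share; inactive = meets neither condition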;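 also: 0% = median of neutral control wells and 100% = median of positive control wells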
The depositor's hits bear a star; ? = inconclusive; / = no result given; ! = a repeat was not active.

SMILES | IDH1 mut inh | T cruzi growth-1 | KDM4C inh | T cruzi growth-2 | T cruzi growth-3 | 3T3 cytotox | 3T3 cytotox 2
C[C@H](CO)N1C[C@H](C)[C@H](CN(C)S(=O)(=O)c2cccs2)Oc2ncc(C#Cc3ccccc3)cc2C1=O | -1.4 | 119.2*! | -5.9 | 108.7* | 67.1 | 23.6 | 16.4
CC(=O)N(C)C[C@H]1[C@H](c2ccccc2)[C@@H](CO)N1C(=O)C1CCC1 | / | 100.7* | -0.9 | -41.6 | 20.8 | -22.5 | -8.1
Cc1ccc(-c2nc3cc(NC(=O)COc4ccccc4[N+](=O)[O-])ccc3o2)cc1 | -0.2 | / | / | / | / | / | /
O=C(Nc1cc(Cl)cc(Cl)c1)N[C@H]1CC[C@H](CCNS(=O)(=O)c2cccc(F)c2)O[C@@H]1CO | 0.1 | 112.1* | 0.3 | 107.6* | 7.0 | 15.6 | 96.9*
C/C=C/c1ccc2c(c1)O[C@@H](CN(C)C(=O)Nc1cccc(F)c1)[C@H](C)CN([C@@H](C)CO)S2(=O)=O | 0.4 | 96.6* | 2.2 | 83.6 | 34.8 | 19.4 | 62.9*
COc1ccc(NC(=O)Nc2ccc3c(c2)C(=O)N([C@H](C)CO)C[C@H](C)[C@H](CN(C)Cc2ccccc2)OCCCC[C@H](C)O3)cc1 | / | 91.9 | -1.5 | / | / | / | /
COc1ccccc1-c1ccc2c(c1)O[C@@H](CN(C)C(=O)c1ccncc1)[C@@H](C)CN([C@@H](C)CO)S2(=O)=O | 3.7 | 108.1* | -0.9 | 96.1* | 88.1 | 10.3 | 24.9*
CCn1c(=O)c(C(=O)NCCO)c(O)c2ccccc21 | 0.3 | / | / | / | / | / | /
C[C@@H]1CN([C@H](C)CO)C(=O)c2cc(NC(=O)Nc3ccc(F)cc3)ccc2O[C@@H](C)CCCCO[C@H]1CN(C)C(=O)Nc1ccc(C(F)(F)F)cc1 | 7.2 | 82.8 | 0.1 | / | / | / | /
O=C(C[C@@H]1CC[C@@H]2[C@H](COC[C@@H](O)CN2C(=O)Nc2cccc(F)c2)O1)NCc1ccccc1F | / | -8.3 | -0.4 | / | / | / | /
Cc1cccc(S(=O)(=O)N2CCCCN3[C@H](C2)[C@@H](c2ccc(C#C[C@@H](C)O)cc2)[C@@H]3CO)c1 | / | 66.8 | -0.1 | / | / | / | /
CCn1c(=O)c(C(=O)NCC2CCCO2)c(O)c2ccccc21 (stereo not given) | 0.2 | / | / | / | / | / | /
O=C(CCCCC(=O)N/N=C/c1ccc(CO)o1)NO | -0.8 | / | / | / | / | / | /
O=C(Nc1ccccc1F)N1CCCCN2[C@@H](CO)[C@@H](c3ccc(C4=CCCC4)cc3)[C@@H]2C1 | / | 51.6 | 1.8 | / | / | / | /
Cc1sc2ncnc(SCC(=O)c3cc(Cl)sc3Cl)c2c1C | 0.2 | / | / | / | / | / | /
C[C@@H]1CCCCO[C@@H](CN(C)C(=O)Nc2ccccc2)[C@H](C)CN([C@@H](C)CO)C(=O)c2cc(NC(=O)Nc3ccccc3)ccc2O1 | 0.2 | ? | -0.6 | 88.6 | 40.4 | -37.6 | -6.8
O=C(C[C@H]1CC[C@@H]2[C@H](COC[C@@H](O)CN2Cc2cc(F)ccc2F)O1)N1CCc2ccccc2C1 | / | 35.0 | -0.2 | / | / | / | /
N#C[C@@H]1[C@@H](c2ccc(/C=C/c3ccccc3)cc2)[C@@H](CO)N1C(=O)C1CCCCC1 | / | 102.3* | 0.1 | ? | 58.0 | 5.2 | 26.1
CN(CC(=O)Nc1ccccc1-c1ccccc1)S(=O)(=O)c1cc(Cl)ccc1Cl | 0.4 | / | / | / | / | / | /
COc1ccc(S(=O)(=O)N[C@H]2C=C[C@@H](CC(=O)N3CCN(c4ccccc4)CC3)O[C@@H]2CO)cc1 | 0.2 | 17.3 | -1.4 | / | / | / | /
COc1ccc(-c2ccc([C@@H]3[C@@H](CO)N(C(=O)c4cccc(F)c4)[C@H]3C#N)cc2)cc1 | / | ? | -0.3 | 88.4 | 41.3 | 0.7 | 6.8
Cn1c(SCC(=O)c2ccc(F)cc2)nnc1-c1ccc(NC(=O)c2ccccc2Br)cc1 | -0.3 | / | / | / | / | / | /
COc1cccc(NC(=O)CSc2ncnc3scc(-c4ccc(C)cc4)c23)c1 | 0.0 | / | / | / | / | / | /
COc1ccc(-c2ccc([C@@H]3[C@H](C#N)N(C(=O)c4cccc(F)c4)[C@H]3CO)cc2)cc1 | / | 103.3* | -4.9 | 105.3* | 40.8 | 9.0 | 30.7*
Cc1cc2nn(-c3ccc(Cl)cc3)nc2cc1NC(=O)COc1ccccc1C | -0.1 | / | / | / | / | / | /
SMILES | IDH1 mut inh | T cruzi growth-1 | KDM4C inh | T cruzi growth-2 | T cruzi growth-3 | 3T3 cytotox | 3T3 cytotox 2
C[C@@H]1CCCCO[C@@H](CN(C)C(=O)Nc2ccc3c(c2)OCO3)[C@@H](C)CN([C@@H](C)CO)C(=O)c2cc(NC(=O)Nc3ccccc3)ccc2O1 | / | 64.5 | 1.0 | / | / | / | /
Clc1snnc1CN1CCOCC1 | 0.3 | / | / | / | / | / | /
COc1ccc(NC(=O)Nc2ccc3c(c2)C(=O)N([C@@H](C)CO)C[C@H](C)[C@H](CN(C)C(=O)Nc2ccc(OC)cc2)OCCCC[C@@H](C)O3)cc1 | 0.1 | / | 1.9 | / | / | / | /
Cn1c(SCC(=O)Nc2ccccc2F)nnc1-c1ccc(Br)cc1 | -0.6 | / | / | / | / | / | /
CCN(CC(=O)Nc1ccc2c(c1)OCCO2)S(=O)(=O)c1ccc(Cl)cc1 | 0.0 | / | / | / | / | / | /
COC(=O)C(C(CO)Cc1ccc(O)c(OC)c1)C(O)c1ccc(O)c(OC)c1 (stereo not given) | -0.3 | / | / | / | / | / | /
COC(=O)c1cccc(NC(=O)COc2cc(C)cc(C)c2)c1 | -0.8 | / | / | / | / | / | /
C/C=C/c1ccc2c(c1)O[C@@H](CN(C)C(=O)Nc1cccc(F)c1)[C@@H](C)CN([C@H](C)CO)S2(=O)=O | 0.1 | 66.2 | -1.3 | / | / | / | /
CC(C)NC(=O)N1CCCCN2[C@@H](CO)[C@H](c3ccc(C#Cc4ccccc4F)cc3)[C@@H]2C1 | / | 113.1* | -2.8 | 96.4* | 78.6 | 50.9* | 103.5*
C[C@@H]1CN([C@@H](C)CO)C(=O)c2cccc(NC(=O)Nc3ccc4c(c3)OCO4)c2O[C@@H]1CN(C)Cc1ccc(Oc2ccccc2)cc1 | / | 72.4 | -1.0 | / | / | / | /
CN(CC(=O)Nc1ccccc1C(=O)N1CCCCC1)S(=O)(=O)c1ccc2ccccc2c1 | -0.4 | / | / | / | / | / | /

Compound activity: PubChem BioAssay, Broad Institute
